From ChEMBL document CHEMBL1142148, “Antibiotic susceptibility profile of bifidobacteria as affected by oxgall, acid, and hydrogen peroxide stress” (2007)
Converted amounts (≈) assume the structure as drawn.

Experiments:
Bifidobacterium bifidum [1] = experiment: Antimicrobial activity against 90 mins oxgall-stressed Bifidobacterium bifidum R0071 after 18 hrs; format: functional
Method in brief: (§1)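 Cells pelleted from mid-log MRS culture and resuspended in MRS (initial pH 6.5) with 0.3% (wt/vol) oxgall for 90 min anaerobically at 37°C. They were then regrown in MRS pH 6.5 for 24 h (footnote: 18 h) anaerobically and tested for MIC by the same broth microdilution assay. Median of four repetitions.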

[2] = tested on: Bifidobacterium thermophilum; experiment: Antimicrobial activity against 90 mins oxgall-stressed Bifidobacterium thermophilum ATCC 25866 after 18 hrs; format: functional; method in brief: as §1
Bifidobacterium bifidum [3] = experiment: Antimicrobial activity against Bifidobacterium bifidum R0071; format: functional
Method in brief: (§2)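 Broth microdilution in MRS plus 0.05% L-cysteine-HCl. Mid-log culture adjusted to OD650 0.1, giving about 2.5 × 10^4 to 5.0 × 10^4 CFU/well, then added to twofold serial dilutions of agent. Plates incubated anaerobically at 37°C for 18 h and read at OD650. MIC is the lowest concentration matching the uninoculated blank OD, taken as the median of four repeats.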

Bifidobacterium bifidum [4] = experiment: Antimicrobial activity against Bifidobacterium bifidum BB12; format: functional; method in brief: as §2
[5] = Antimicrobial activity against 90 mins oxgall-stressed Bifidobacterium infantis ATCC 15697 after 18 hrs; format: functional, Bifidobacterium longum subsp. infantis; conditions: Bifidobacterium longum; method in brief: as §1
Bifidobacterium longum [6] = experiment: Antimicrobial activity against 90 mins hydrogen peroxide-stressed Bifidobacterium longum P/N 601377 after 18 hrs; format: functional
Method in brief: (§3)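 Stress applied for 90 min at 37°C under anaerobic conditions, using MRS (initial pH 6.5) containing H2O2 at each strain's own inhibitory concentration. The H2O2 level was set beforehand by microplate tolerance testing. Challenged cells were regrown in MRS for 24 h (footnote: 18 h) before MIC testing by broth microdilution. Median of four repetitions.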

Bifidobacterium breve [7] = experiment: Antimicrobial activity against Bifidobacterium breve R0070; format: functional; method in brief: as §2
Bifidobacterium breve [8] = experiment: Antimicrobial activity against 90 mins oxgall-stressed Bifidobacterium breve R0070 after 18 hrs; format: functional; method in brief: as §1
Bifidobacterium breve [9] = experiment: Antimicrobial activity against 60 min 1 M HCl-stressed Bifidobacterium breve ATCC 15700 after 18 hrs; format: functional
Method in brief: (§4)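 Mid-log MRS culture pelleted and resuspended in MRS broth brought to pH 2.0 with 1 M HCl, held anaerobically at 37°C for 60 min, then subcultured in MRS (pH 6.5) for 24 h anaerobically before MIC testing by broth microdilution (as for unstressed cells). Table footnote gives 18 h anaerobic regrowth after the stress. MIC is the median of four repetitions.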

Bifidobacterium longum [10] = experiment: Antimicrobial activity against 90 mins oxgall-stressed Bifidobacterium longum ATCC 15708 after 18 hrs; format: functional; method in brief: as §1
[11] = tested on: Bifidobacterium pseudolongum; experiment: Antimicrobial activity against 90 mins oxgall-stressed Bifidobacterium pseudolongum ATCC 25562 after 18 hrs; format: functional; method in brief: as §1
Bifidobacterium breve [12] = experiment: Antimicrobial activity against Bifidobacterium breve ATCC 15700; format: functional; method in brief: as §2
Bifidobacterium longum [13] = experiment: Antimicrobial activity against 60 min 1 M HCl-stressed Bifidobacterium longum P/N 601377 after 18 hrs; format: functional; method in brief: as §4
Bifidobacterium bifidum [14] = experiment: Antimicrobial activity against 90 mins hydrogen peroxide-stressed Bifidobacterium bifidum BB12 after 18 hrs; format: functional; method in brief: as §3
[15] = tested on: Bifidobacterium pseudolongum; experiment: Antimicrobial activity against 60 min 1 M HCl-stressed Bifidobacterium pseudolongum ATCC 25562 after 18 hrs; format: functional; method in brief: as §4
Bifidobacterium animalis [16] = experiment: Antimicrobial activity against 90 mins oxgall-stressed Bifidobacterium animalis ATCC 27536 after 18 hrs; format: functional; method in brief: as §1
[17] = tested on: Bifidobacterium thermophilum; experiment: Antimicrobial activity against 60 min 1 M HCl-stressed Bifidobacterium thermophilum ATCC 25866 after 18 hrs; format: functional; method in brief: as §4
Bifidobacterium longum [18] = experiment: Antimicrobial activity against Bifidobacterium longum P/N 601377; format: functional; method in brief: as §2
Bifidobacterium breve [19] = experiment: Antimicrobial activity against 90 mins oxgall-stressed Bifidobacterium breve ATCC 15700 after 18 hrs; format: functional; method in brief: as §1
Bifidobacterium longum [20] = experiment: Antimicrobial activity against 90 mins oxgall-stressed Bifidobacterium longum ATCC 15707 after 18 hrs; format: functional; method in brief: as §1
[21] = tested on: Bifidobacterium thermophilum; experiment: Antimicrobial activity against 90 mins hydrogen peroxide-stressed Bifidobacterium thermophilum ATCC 25866 after 18 hrs; format: functional; method in brief: as §3
Bifidobacterium longum [22] = experiment: Antimicrobial activity against 90 mins oxgall-stressed Bifidobacterium longum P/N 601377 after 18 hrs; format: functional; method in brief: as §1
Bifidobacterium longum [23] = experiment: Antimicrobial activity against Bifidobacterium longum ATCC 15707; format: functional; method in brief: as §2
Bifidobacterium longum [24] = experiment: Antimicrobial activity against Bifidobacterium longum ATCC 15708; format: functional; method in brief: as §2
Bifidobacterium animalis [25] = experiment: Antimicrobial activity against 60 min 1 M HCl-stressed Bifidobacterium animalis ATCC 27536 after 18 hrs; format: functional; method in brief: as §4
Bifidobacterium longum [26] = experiment: Antimicrobial activity against 90 mins hydrogen peroxide-stressed Bifidobacterium longum ATCC 15707 after 18 hrs; format: functional; method in brief: as §3
[27] = tested on: Bifidobacterium pseudolongum; experiment: Antimicrobial activity against Bifidobacterium pseudolongum ATCC 25562; format: functional; method in brief: as §2
Bifidobacterium bifidum [28] = experiment: Antimicrobial activity against Bifidobacterium bifidum ATCC 15696; format: functional; method in brief: as §2
Bifidobacterium bifidum [29] = experiment: Antimicrobial activity against 60 min 1 M HCl-stressed Bifidobacterium bifidum R0071 after 18 hrs; format: functional; method in brief: as §4
[30] = Antimicrobial activity against Bifidobacterium infantis ATCC 15697; format: functional, Bifidobacterium longum subsp. infantis; conditions: Bifidobacterium longum; method in brief: as §2
Bifidobacterium animalis [31] = experiment: Antimicrobial activity against 90 mins hydrogen peroxide-stressed Bifidobacterium animalis ATCC 27536 after 18 hrs; format: functional; method in brief: as §3
Bifidobacterium breve [32] = experiment: Antimicrobial activity against 60 min 1 M HCl-stressed Bifidobacterium breve R0070 after 18 hrs; format: functional; method in brief: as §4
Bifidobacterium breve [33] = experiment: Antimicrobial activity against 90 mins hydrogen peroxide-stressed Bifidobacterium breve R0070 after 18 hrs; format: functional; method in brief: as §3
[34] = Antimicrobial activity against 60 min 1 M HCl-stressed Bifidobacterium infantis ATCC 15697 after 18 hrs; format: functional, Bifidobacterium longum subsp. infantis; conditions: Bifidobacterium longum; method in brief: as §4
Bifidobacterium breve [35] = experiment: Antimicrobial activity against 90 mins hydrogen peroxide-stressed Bifidobacterium breve ATCC 15700 after 18 hrs; format: functional; method in brief: as §3
Bifidobacterium longum [36] = experiment: Antimicrobial activity against 60 min 1 M HCl-stressed Bifidobacterium longum R0175 after 18 hrs; format: functional; method in brief: as §4
[37] = tested on: Bifidobacterium thermophilum; experiment: Antimicrobial activity against Bifidobacterium thermophilum ATCC 25866; format: functional; method in brief: as §2
Bifidobacterium longum [38] = experiment: Antimicrobial activity against Bifidobacterium longum R0175; format: functional; method in brief: as §2
Bifidobacterium longum [39] = experiment: Antimicrobial activity against 90 mins hydrogen peroxide-stressed Bifidobacterium longum ATCC 15708 after 18 hrs; format: functional; method in brief: as §3
Bifidobacterium bifidum [40] = experiment: Antimicrobial activity against 60 min 1 M HCl-stressed Bifidobacterium bifidum BB12 after 18 hrs; format: functional; method in brief: as §4
Bifidobacterium longum [41] = experiment: Antimicrobial activity against 60 min 1 M HCl-stressed Bifidobacterium longum ATCC 15707 after 18 hrs; format: functional; method in brief: as §4
Bifidobacterium bifidum [42] = experiment: Antimicrobial activity against 90 mins oxgall-stressed Bifidobacterium bifidum BB12 after 18 hrs; format: functional; method in brief: as §1
Bifidobacterium longum [43] = experiment: Antimicrobial activity against 90 mins hydrogen peroxide-stressed Bifidobacterium longum R0175 after 18 hrs; format: functional; method in brief: as §3
Bifidobacterium animalis [44] = experiment: Antimicrobial activity against Bifidobacterium animalis ATCC 27536; format: functional; method in brief: as §2
Bifidobacterium bifidum [45] = experiment: Antimicrobial activity against 90 mins oxgall-stressed Bifidobacterium bifidum ATCC 15696 after 18 hrs; format: functional; method in brief: as §1
Bifidobacterium bifidum [46] = experiment: Antimicrobial activity against 90 mins hydrogen peroxide-stressed Bifidobacterium bifidum R0071 after 18 hrs; format: functional; method in brief: as §3
Bifidobacterium longum [47] = experiment: Antimicrobial activity against 90 mins oxgall-stressed Bifidobacterium longum R0175 after 18 hrs; format: functional; method in brief: as §1

Structure (SMILES): NC[C@@H]1O[C@H](O[C@H]2[C@@H](O)[C@H](O[C@@H]3[C@@H](O)[C@H](N)C[C@H](N)[C@H]3O[C@H]3O[C@H](CN)[C@@H](O)[C@H](O)[C@H]3N)O[C@@H]2CO)[C@H](N)[C@@H](O)[C@@H]1O [FRAMYCETIN]
- MIC (Bifidobacterium bifidum [1]): 62.5 µg/mL (≈ 102 µM)
- MIC [2]: 125 µg/mL (≈ 203 µM)
- MIC (Bifidobacterium bifidum [3]): 250 µg/mL (≈ 407 µM)
- MIC (Bifidobacterium bifidum [4]): 250 µg/mL (≈ 407 µM)
- MIC [5]: 500 µg/mL (≈ 813 µM)
- MIC (Bifidobacterium longum [6]): 125 µg/mL (≈ 203 µM)
- MIC (Bifidobacterium breve [7]): 250 µg/mL (≈ 407 µM)
- MIC (Bifidobacterium breve [8]): 62.5 µg/mL (≈ 102 µM)
- MIC (Bifidobacterium breve [9]): 125 µg/mL (≈ 203 µM)
- MIC (Bifidobacterium longum [10]): 500 µg/mL (≈ 813 µM)
- MIC [11]: 250 µg/mL (≈ 407 µM)
- MIC (Bifidobacterium breve [12]): 250 µg/mL (≈ 407 µM)
- MIC (Bifidobacterium longum [13]): 250 µg/mL (≈ 407 µM)
- MIC (Bifidobacterium bifidum [14]): 250 µg/mL (≈ 407 µM)
- MIC [15]: 250 µg/mL (≈ 407 µM)
- MIC (Bifidobacterium animalis [16]): 125 µg/mL (≈ 203 µM)
- MIC [17]: 250 µg/mL (≈ 407 µM)
- MIC (Bifidobacterium longum [18]): 125 µg/mL (≈ 203 µM)
- MIC (Bifidobacterium breve [19]): 125 µg/mL (≈ 203 µM)
- MIC (Bifidobacterium longum [20]): 125 µg/mL (≈ 203 µM)
- MIC [21]: 500 µg/mL (≈ 813 µM)
- MIC (Bifidobacterium longum [22]): 62.5 µg/mL (≈ 102 µM)
- MIC (Bifidobacterium longum [23]): 250 µg/mL (≈ 407 µM)
- MIC (Bifidobacterium longum [24]): 250 µg/mL (≈ 407 µM)
- MIC (Bifidobacterium animalis [25]): 250 µg/mL (≈ 407 µM)
- MIC (Bifidobacterium longum [26]): 250 µg/mL (≈ 407 µM)
- MIC [27]: 250 µg/mL (≈ 407 µM)
- MIC (Bifidobacterium bifidum [28]): 250 µg/mL (≈ 407 µM)
- MIC (Bifidobacterium bifidum [29]): 250 µg/mL (≈ 407 µM)
- MIC [30]: 250 µg/mL (≈ 407 µM)
- MIC (Bifidobacterium animalis [31]): 500 µg/mL (≈ 813 µM)
- MIC (Bifidobacterium breve [32]): 250 µg/mL (≈ 407 µM)
- MIC (Bifidobacterium breve [33]): 250 µg/mL (≈ 407 µM)
- MIC [34]: 250 µg/mL (≈ 407 µM)
- MIC (Bifidobacterium breve [35]): 250 µg/mL (≈ 407 µM)
- MIC (Bifidobacterium longum [36]): 250 µg/mL (≈ 407 µM)
- MIC [37]: 250 µg/mL (≈ 407 µM)
- MIC (Bifidobacterium longum [38]): 250 µg/mL (≈ 407 µM)
- MIC (Bifidobacterium longum [39]): 250 µg/mL (≈ 407 µM)
- MIC (Bifidobacterium bifidum [40]): 125 µg/mL (≈ 203 µM)
- MIC (Bifidobacterium longum [41]): 500 µg/mL (≈ 813 µM)
- MIC (Bifidobacterium bifidum [42]): 250 µg/mL (≈ 407 µM)
- MIC (Bifidobacterium longum [43]): 125 µg/mL (≈ 203 µM)
- MIC (Bifidobacterium animalis [44]): 250 µg/mL (≈ 407 µM)
- MIC (Bifidobacterium bifidum [45]): 250 µg/mL (≈ 407 µM)
- MIC (Bifidobacterium bifidum [46]): 125 µg/mL (≈ 203 µM)
- MIC (Bifidobacterium longum [47]): 62.5 µg/mL (≈ 102 µM)
